An excerpt weighted towards active compounds, which were near 3.9% of everything screened.
ANO1 activ – activates or potentiates the mouse TMEM16A chloride channel | Q8BHY3 | HEK293 TMEM16A/YFP-H148Q/I152L, iodide quench fluorescence; hits give low values | B-score at 10 µM | 0.3% of 340,000 active | AID 623877;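 active = fluorescence-ratio B-score plate-corrected deviation score at least 3 library SD below zero, with starting fluorescence score within 5 deviations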;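 note: channel opened by trigger with iodide after compound preincubation; score built on the fluorescence ratio of max minus min over baseline; more negative score means more quench and so TMEM16A activation or potentiation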
TAAR1 antagonist – human TAAR1 antagonism; 1.5% of 360,000 active; CHO RD-HGA16 TAAR1, Fluo-8 calcium fluorescence, antagonist; Q96RJ0; inhibition, % at 3 µM;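 active = inhibition above a per-plate cutoff, the mean inhibition of test compounds on that plate plus 3 SD, cut at about 49% in these data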
Target sequence (Q96RJ0 whole entry, looked up): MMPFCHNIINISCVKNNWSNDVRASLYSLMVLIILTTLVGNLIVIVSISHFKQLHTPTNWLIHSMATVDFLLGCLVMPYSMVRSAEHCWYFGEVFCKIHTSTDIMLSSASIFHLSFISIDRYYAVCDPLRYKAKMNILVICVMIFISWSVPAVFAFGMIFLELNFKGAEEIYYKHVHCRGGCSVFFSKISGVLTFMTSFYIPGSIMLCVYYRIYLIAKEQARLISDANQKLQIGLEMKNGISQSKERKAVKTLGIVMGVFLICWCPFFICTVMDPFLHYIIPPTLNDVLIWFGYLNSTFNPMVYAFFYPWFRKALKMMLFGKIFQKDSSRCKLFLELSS
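Assay system: RD-HGA16 CHO cells with stable hTAAR1 and Gα16 / Reagent: EC80 β-phenethylamine stimulus / Doses: 3 µM, single point / Timing: dye loading 75 min at 37 °C, then 30 min room temperature / Measured by: Fluo-8 intracellular calcium dye fluorescence, real-time kinetic reads / Controls: vehicle wells and EC80 agonist wells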
TMEM16A inh – inhibitors of mouse TMEM16A calcium-activated chloride channel. AID 588511. HEK293 TMEM16A/YFP iodide influx fluorescence, ionomycin. normalized B-score (activity score, 25-100; higher = stronger inhibition) at 10 µM. 1.2% of 310,000 active;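 active = ratio plate-corrected score three or more library SD toward inhibition, starting fluorescence score within five deviations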;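 note: score derived from kinetic fluorescence span divided by baseline fluorescence per well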
TAAR1 ag – human TAAR1 agonism | Q96RJ0 | CHO RD-HGA16 TAAR1, Fluo-8 calcium fluorescence; vehicle wells 0%, saturating PEA agonist 100% | activation, % at 3 µM | 0.99% of 360,000 active | AID 624467;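 active = activation above the mean activation of all test compounds in the run plus 3 SD, cut at about 38% in these data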
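Repeats: no replicates (n 1) | Material: CHO-derived RD-HGA16 cells with stable Gα16 and human TAAR1 | Technique: Kinetic Fluo-8 calcium fluorescence | Schedule: 17-24 h seeding, 75 min 37 °C dye, 30 min RT | Evaluation: % activation from peak over basal fluorescence ratio, DMSO-to-PEA scaled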
CRFR2-BP antag – antagonists of CRF-binding protein/CRF-R2 receptor complex. 0.59% of 350,000 active. HEK293 CRF-R2/CRF-BP, CRF-induced calcium fluorescence. inhibition, % at 11.8 µM;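 active = inhibition of the ligand-induced calcium signal above about 50% at the single tested concentration, limit read from the data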
CRFR2-BP ag – CRF-BP/CRF-R2 complex agonism | HEK293 CRF-R2/CRF-BP, calcium dye fluorescence (FLIPR); percent of saturating CRF peptide response | activation, % at 13.2 µM | 0.46% of 350,000 active | AID 588473;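 active = activation of at least 50%, plus an integration ratio under a set limit after plate pattern correction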
Each line names hits and unclear results; the compound was inactive in the other large screens.

COc1ccc(N(CC(=O)Nc2ccc(S(=O)(=O)N3CCOCC3)cc2)S(=O)(=O)c2ccc(F)cc2)cc1	TAAR1 antagonist 51
CCCc1cc(C(=O)Cc2ccc(F)cc2)c(O)cc1O	TMEM16A inh 100
CCOc1ccc(C(C)=O)cc1CSC(=N)N	none
Cc1[nH]c2ccccc2c1/C=N/NC(=O)c1cc(-c2ccccc2)n[nH]1	TAAR1 antagonist 61
COc1ccc(-c2csc(NC(=O)c3ccc(OCC(=O)N4CCOCC4)c(OC)c3)n2)cc1	TMEM16A inh 100
COc1cc(OC)c(C(=O)OCC(=O)NC2CCCCCCC2)cc1OC	none (no result: TMEM16A inh)
Nc1ccc(-c2c3ccc(=O)cc-3oc3cc(O)ccc23)c(C(=O)O)c1	CRFR2-BP ag 231.9 (no result: TAAR1 antagonist, TMEM16A inh, TAAR1 ag)
Cc1cnc(C2OCCO2)c2cccc(N)c12	none (no result: ANO1 activ, TMEM16A inh)
CC(=O)Nc1cccc(-c2cc(NC(C)=O)c3ncc(-c4cccc(C(F)(F)F)c4)n3c2)c1	TAAR1 antagonist 50.1 (no result: ANO1 activ, TMEM16A inh, CRFR2-BP antag, CRFR2-BP ag)
N#CC1=C(N)NC(SCc2ccc(F)cc2)=C(C#N)C12CCCCC2	TAAR1 antagonist 54, TMEM16A inh 100
COCCNC(=O)CN1CCN(S(=O)(=O)c2ccc3c(c2)CCCC3)CC1	none (no result: TMEM16A inh)
CCOC(=O)c1nnn(-c2nonc2N)c1CN(CC)CC	none
C#CCOCCOCCOCCNc1nc(N2CCN(C(=O)Cn3cc(CCO)nn3)CC2)nc(N2CCN(C(=O)[C@H](CCCCN)n3cc(CC(C)O)nn3)CC2)n1 (stereo not given in full)	CRFR2-BP antag 53.3 (no result: TMEM16A inh)
C[C@H]1CN([C@@H](C)CO)C(=O)Cc2cc(NS(C)(=O)=O)ccc2O[C@@H]1CN(C)Cc1ccc(Cl)c(Cl)c1	CRFR2-BP antag 55 (no result: TMEM16A inh)
O=C1CSC(=S)N1N=Cc1c(F)cccc1Cl	CRFR2-BP ag 55 (no result: ANO1 activ, TMEM16A inh)
CCCOc1nc2c(c(=O)n(C)c(=O)n2C)n1Cc1cccc2ccccc12	TMEM16A inh 100
CSc1cccc(NC(=O)C2CCCN(S(=O)(=O)c3cnc[nH]3)C2)c1 (stereo not given)	ANO1 activ -11.6 (no result: TMEM16A inh)
C=C(C)CSc1nc2c(cc1C#N)CCC2	CRFR2-BP antag 64
Cc1ccc(S(=O)(=O)C2(C(=O)N3CCCC(C)C3)CC2)cc1 (stereo not given)	TMEM16A inh 25 (no result: TAAR1 antagonist, TAAR1 ag)
CC(=O)Nc1ccc(NC(=O)C(C)OC(=O)CCCOc2ccc(Cl)cc2C)cc1 (stereo not given)	none
CCc1ccc(NC(=O)c2ccc(F)c(S(=O)(=O)N(CC)c3ccccc3)c2)cc1	TAAR1 antagonist 59
CC1=C(C(=O)Nc2cccc(C(=O)N3CCN(c4cccc(C(F)(F)F)c4)CC3)c2)SCCO1	TAAR1 antagonist 55.7
COc1cc(/C=C2/C(=O)NN(c3ccc(F)cc3)C2=O)cc(Cl)c1O	none
Cc1nn(-c2ccccc2)c(Cl)c1/C=N/NC(=O)c1ccc(NS(=O)(=O)c2cccs2)cc1	none (no result: ANO1 activ, TAAR1 antagonist, TAAR1 ag, CRFR2-BP antag, CRFR2-BP ag)
Cc1ccc(NC(=O)CCNS(=O)(=O)c2ccc3c(c2)oc(=O)n3C)cc1	none
Cn1cc(-c2coc3c(C(=O)Nc4ccccc4)cccc23)cn1	none (no result: ANO1 activ, TMEM16A inh, CRFR2-BP antag, CRFR2-BP ag)
CCCCCCCCCS(=O)(=O)N/N=C/c1cccc([N+](=O)[O-])c1	TMEM16A inh 100
CN(c1ccc(OCC(=O)OCC(=O)Nc2ccc([N+](=O)[O-])cc2)cc1)S(=O)(=O)c1cccs1	TAAR1 antagonist 59.6, TAAR1 ag 41.2 (no result: TMEM16A inh)
CC(=O)Nc1cc(-c2ccc(CO)cc2)cn2c(-c3ccc(F)c(Cl)c3)cnc12	TAAR1 antagonist 54.1 (no result: ANO1 activ, TMEM16A inh, CRFR2-BP antag, CRFR2-BP ag)
O=C(Nc1ncc(S(=O)(=O)c2ccc([N+](=O)[O-])cc2)s1)c1ccc2ccccc2c1	TMEM16A inh 100
CC(C)CCNC(=O)C(c1cccnc1)N(CCc1ccccc1)C(=O)Cn1nnc2ccccc21 (stereo not given)	TAAR1 ag 39
CCCCCc1c(-c2ccccc2OC)ncn1CCc1ccccc1OC	TAAR1 antagonist 51.1 (no result: ANO1 activ, TMEM16A inh, CRFR2-BP antag, CRFR2-BP ag)
CCc1c(C2(O)CCCCC2)[nH]c2cc(C(F)(F)F)ccc12	TMEM16A inh 100 (no result: TAAR1 antagonist, TAAR1 ag)
COC(=O)c1sccc1NC(=O)c1cc(-c2cc(C)ccc2C)nc2ccccc12	none
CC(C)(C)c1nc2cc(Cl)c([N+](=O)[O-])cc2o1	TMEM16A inh 100
COC(=O)c1cn(C(=O)c2ccc3c(c2)OCO3)c2ccccc12	none (no result: ANO1 activ, TMEM16A inh)
Cc1c(N=C2N=C(NC(=O)NC(C)(C)C)c3ccccc32)c(=O)n(-c2ccccc2)n1C	none
O=C(Nc1ccccc1)Nc1cc([N+](=O)[O-])ccc1F	TAAR1 ag 41
CSc1ccc(CN(C)C(=O)c2cc(S(=O)(=O)NCc3ccccc3)ccc2C)cc1	TAAR1 antagonist 49
O=C(/C=C/c1cccc([N+](=O)[O-])c1)Nc1cccc(NC(=O)c2cccs2)c1	TAAR1 antagonist 58
CCOC(=O)C1CCCN(C(=O)c2ccc(Cl)c(S(=O)(=O)N3CCCCC3)c2)C1 (stereo not given)	CRFR2-BP antag 53
CCCCNc1c(-c2ccc(SC(C)CC)cc2)nc2ccc(Cl)cn12 (stereo not given)	none (no result: ANO1 activ, TMEM16A inh, CRFR2-BP antag, CRFR2-BP ag)
Cc1cccc(OCCn2nnc3ccccc32)c1C	none
CCCCCCCC[n+]1cccc2c3ccccc3ccc21	TMEM16A inh 100
Cc1noc(C)c1COc1ccc(C(=O)Nc2nnc(CC(C)C)s2)cc1	none (no result: TMEM16A inh)
COc1ccc(CCN2C(=O)COc3ccccc3C2C(=O)NCc2ccccc2)cc1OC (stereo not given)	none (no result: ANO1 activ, TMEM16A inh, CRFR2-BP antag, CRFR2-BP ag)
CCCCOC(=O)CCn1c(=S)oc2ccccc21	TAAR1 ag 44
Cc1c(C(=O)Nc2ccccc2)sc2ncn(CC(=O)N3CCCCC3)c(=O)c12	none
CC1(C(=O)Nc2ccc3nc[nH]c3c2)CCN1C(=O)C1(c2ccccc2)CCCC1 (stereo not given)	none (no result: ANO1 activ, TMEM16A inh, CRFR2-BP antag, CRFR2-BP ag)
COc1cc(CN(C(=O)c2ccco2)c2ccc(C)cc2)ccc1O	none
CCc1nc2c(OCc3ccc(C(F)(F)F)cc3)cccn2c1N(C)C(=O)c1ccc(C)cc1	none (no result: ANO1 activ, TMEM16A inh, CRFR2-BP antag, CRFR2-BP ag)
COc1ccc(S(=O)(=O)N2CCN(C(=O)NCc3ccc(OC)c(OC)c3)CC2)cc1	none
O=C(CCNC(=O)c1ccc(Br)cc1)NNC(=O)C1COc2ccccc2O1 (stereo not given)	none
CCc1ccc2oc(-c3ccc(OC)cc3)cc(=Nc3cccc(C(=O)O)c3)c2c1	none
COc1ccc(NC(=O)CSC2=NCCN2)cc1	none
Cc1cccc(NC(=S)NCC(C)CSc2ccc(Cl)cc2)c1 (stereo not given)	TMEM16A inh 25
Cc1ccc2c(CC(=O)Nc3ccc(N4CCN(C)CC4)cc3C)coc2c1	none
Cc1ccc(-n2c(-c3ccc(Br)cc3)c[n+]3c2CCc2ccc4cccnc4c2-3)cc1	TMEM16A inh 100

Assay outcomes: PubChem, several laboratories
